Assay results published in ChEMBL document CHEMBL5058577, “EUbOPEN Chemogenomics Library 2 (Multiplex)” (2022).

Test system: HEK-293T
Experiment: Multiplex assay against HEK293T
Assay type: toxicity, cell-based
Conditions: human
In short: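 Tubulin, mitochondrial-mass and membrane-permeability phenotypes are per cents of healthy-nucleus cells. Cells were gated by CellPathfinder machine learning into Hoechst high-intensity objects or normal cells, normal cells into healthy, pyknosed or fragmented nuclei, and pyknosed cells into mitotic or apoptotic. Before that, live cells stained at seeding with Hoechst33342, BioTracker Green Microtubule Cytoskeleton Dye, MitoTracker Red and Annexin V Alexa Fluor 680 were imaged on a CQ1 microscope at 37°C and 5% CO2 after compound addition.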

[1] = 12 h, 1 µM, compound concentration 1 uM, replicate 1
[2] = 12 h, 1 µM, compound concentration 1 uM, replicate 2
[3] = 12 h, 10 µM, compound concentration 10 uM, replicate 1
[4] = 12 h, 10 µM, compound concentration 10 uM, replicate 2
[5] = 24 h, 1 µM, compound concentration 1 uM, replicate 1
[6] = 24 h, 1 µM, compound concentration 1 uM, replicate 2
[7] = 24 h, 10 µM, compound concentration 10 uM, replicate 1
[8] = 24 h, 10 µM, compound concentration 10 uM, replicate 2
[9] = 48 h, 1 µM, compound concentration 1 uM, replicate 1
[10] = 48 h, 1 µM, compound concentration 1 uM, replicate 2
[11] = 48 h, 10 µM, compound concentration 10 uM, replicate 1
[12] = 48 h, 10 µM, compound concentration 10 uM, replicate 2

COCCCN1CCC(NC(=O)c2cc(Cl)c(N)c3c2OCC3)CC1 [PRUCALOPRIDE]
Population Apoptotic (%) [1]: 22%
Population Fragmented Nuclei (%) [1]: 10%
Population Healthy Nuclei (%) [1]: 80%
Population Hoechst High Intensity Objects (%) [1]: 8%
Population Membrane Permeable-Phenotype (%) [1]: 0%
Population Mitochondria Different-Phenotype (%) [1]: 36%
Population Mitotic Cells (%) [1]: 77%
Population Normal (%) [1]: 91%
Population Pyknosed Nuclei (%) [1]: 9%
Population Tubulin-Different-Phenotype (%) [1]: 21%
Total Cell Count [1]: 416
Population Apoptotic (%) [2]: 31%
Population Fragmented Nuclei (%) [2]: 4%
Population Healthy Nuclei (%) [2]: 82%
Population Hoechst High Intensity Objects (%) [2]: 7%
Population Mitochondria Different-Phenotype (%) [2]: 59%
Population Mitotic Cells (%) [2]: 68%
Population Normal (%) [2]: 92%
Population Pyknosed Nuclei (%) [2]: 12%
Population Tubulin-Different-Phenotype (%) [2]: 16%
Total Cell Count [2]: 397
Population Apoptotic (%) [3]: 37%
Population Fragmented Nuclei (%) [3]: 8%
Population Healthy Nuclei (%) [3]: 74%
Population Hoechst High Intensity Objects (%) [3]: 4%
Population Membrane Permeable-Phenotype (%) [3]: 0%
Population Mitochondria Different-Phenotype (%) [3]: 59%
Population Mitotic Cells (%) [3]: 62%
Population Normal (%) [3]: 95%
Population Pyknosed Nuclei (%) [3]: 17%
Population Tubulin-Different-Phenotype (%) [3]: 43%
Total Cell Count [3]: 421
Population Apoptotic (%) [4]: 56%
Population Fragmented Nuclei (%) [4]: 10%
Population Healthy Nuclei (%) [4]: 72%
Population Hoechst High Intensity Objects (%) [4]: 10%
Population Mitochondria Different-Phenotype (%) [4]: 75%
Population Mitotic Cells (%) [4]: 43%
Population Normal (%) [4]: 89%
Population Tubulin-Different-Phenotype (%) [4]: 35%
Total Cell Count [4]: 261
Population Apoptotic (%) [5]: 20%
Population Fragmented Nuclei (%) [5]: 11%
Population Healthy Nuclei (%) [5]: 78%
Population Hoechst High Intensity Objects (%) [5]: 5%
Population Membrane Permeable-Phenotype (%) [5]: 1%
Population Mitochondria Different-Phenotype (%) [5]: 18%
Population Mitotic Cells (%) [5]: 79%
Population Normal (%) [5]: 94%
Population Pyknosed Nuclei (%) [5]: 10%
Population Tubulin-Different-Phenotype (%) [5]: 14%
Total Cell Count [5]: 590
Population Apoptotic (%) [6]: 28%
Population Fragmented Nuclei (%) [6]: 8%
Population Healthy Nuclei (%) [6]: 84%
Population Hoechst High Intensity Objects (%) [6]: 4%
Population Membrane Permeable-Phenotype (%) [6]: 0%
Population Mitochondria Different-Phenotype (%) [6]: 39%
Population Mitotic Cells (%) [6]: 71%
Population Normal (%) [6]: 95%
Population Pyknosed Nuclei (%) [6]: 6%
Population Tubulin-Different-Phenotype (%) [6]: 10%
Total Cell Count [6]: 546
Population Apoptotic (%) [7]: 28%
Population Fragmented Nuclei (%) [7]: 8%
Population Healthy Nuclei (%) [7]: 77%
Population Hoechst High Intensity Objects (%) [7]: 4%
Population Membrane Permeable-Phenotype (%) [7]: 0%
Population Mitochondria Different-Phenotype (%) [7]: 48%
Population Mitotic Cells (%) [7]: 71%
Population Normal (%) [7]: 95%
Population Pyknosed Nuclei (%) [7]: 13%
Population Tubulin-Different-Phenotype (%) [7]: 32%
Total Cell Count [7]: 531
Population Apoptotic (%) [8]: 50%
Population Fragmented Nuclei (%) [8]: 13%
Population Healthy Nuclei (%) [8]: 73%
Population Hoechst High Intensity Objects (%) [8]: 9%
Population Mitochondria Different-Phenotype (%) [8]: 51%
Population Mitotic Cells (%) [8]: 50%
Population Normal (%) [8]: 90%
Population Pyknosed Nuclei (%) [8]: 12%
Population Tubulin-Different-Phenotype (%) [8]: 25%
Total Cell Count [8]: 341
Population Apoptotic (%) [9]: 24%
Population Fragmented Nuclei (%) [9]: 15%
Population Healthy Nuclei (%) [9]: 76%
Population Hoechst High Intensity Objects (%) [9]: 2%
Population Membrane Permeable-Phenotype (%) [9]: 1%
Population Mitochondria Different-Phenotype (%) [9]: 16%
Population Mitotic Cells (%) [9]: 75%
Population Normal (%) [9]: 97%
Population Pyknosed Nuclei (%) [9]: 7%
Population Tubulin-Different-Phenotype (%) [9]: 11%
Total Cell Count [9]: 1001
Population Apoptotic (%) [10]: 21%
Population Fragmented Nuclei (%) [10]: 11%
Population Healthy Nuclei (%) [10]: 81%
Population Hoechst High Intensity Objects (%) [10]: 1%
Population Membrane Permeable-Phenotype (%) [10]: 0%
Population Mitochondria Different-Phenotype (%) [10]: 15%
Population Mitotic Cells (%) [10]: 78%
Population Normal (%) [10]: 98%
Population Pyknosed Nuclei (%) [10]: 6%
Population Tubulin-Different-Phenotype (%) [10]: 9%
Total Cell Count [10]: 832
Population Apoptotic (%) [11]: 20%
Population Fragmented Nuclei (%) [11]: 16%
Population Healthy Nuclei (%) [11]: 77%
Population Hoechst High Intensity Objects (%) [11]: 1%
Population Membrane Permeable-Phenotype (%) [11]: 1%
Population Mitochondria Different-Phenotype (%) [11]: 32%
Population Mitotic Cells (%) [11]: 79%
Population Normal (%) [11]: 98%
Population Pyknosed Nuclei (%) [11]: 6%
Population Tubulin-Different-Phenotype (%) [11]: 16%
Total Cell Count [11]: 772
Population Apoptotic (%) [12]: 35%
Population Healthy Nuclei (%) [12]: 75%
Population Hoechst High Intensity Objects (%) [12]: 3%
Population Membrane Permeable-Phenotype (%) [12]: 0%
Population Mitochondria Different-Phenotype (%) [12]: 31%
Population Mitotic Cells (%) [12]: 64%
Population Normal (%) [12]: 96%
Population Pyknosed Nuclei (%) [12]: 7%
Population Tubulin-Different-Phenotype (%) [12]: 15%
Total Cell Count [12]: 528

CC(F)(F)CN1CCOc2c(nn(-c3ccccc3Cl)c2-c2ccc(Cl)cc2)C1=O
Population Apoptotic (%) [1]: 29%
Population Healthy Nuclei (%) [1]: 77%
Population Membrane Permeable-Phenotype (%) [1]: 0%
Population Mitochondria Different-Phenotype (%) [1]: 43%
Population Mitotic Cells (%) [1]: 70%
Population Normal (%) [1]: 93%
Population Pyknosed Nuclei (%) [1]: 12%
Total Cell Count [1]: 397
Population Apoptotic (%) [2]: 64%
Population Healthy Nuclei (%) [2]: 78%
Population Mitochondria Different-Phenotype (%) [2]: 53%
Population Mitotic Cells (%) [2]: 35%
Population Normal (%) [2]: 91%
Population Pyknosed Nuclei (%) [2]: 16%
Total Cell Count [2]: 369
Population Apoptotic (%) [3]: 57%
Population Healthy Nuclei (%) [3]: 73%
Population Membrane Permeable-Phenotype (%) [3]: 0%
Population Mitochondria Different-Phenotype (%) [3]: 78%
Population Mitotic Cells (%) [3]: 42%
Population Normal (%) [3]: 89%
Population Pyknosed Nuclei (%) [3]: 22%
Total Cell Count [3]: 384
Population Apoptotic (%) [4]: 43%
Population Healthy Nuclei (%) [4]: 75%
Population Mitochondria Different-Phenotype (%) [4]: 84%
Population Mitotic Cells (%) [4]: 56%
Population Normal (%) [4]: 94%
Population Pyknosed Nuclei (%) [4]: 18%
Total Cell Count [4]: 397
Population Apoptotic (%) [5]: 25%
Population Healthy Nuclei (%) [5]: 79%
Population Membrane Permeable-Phenotype (%) [5]: 0%
Population Mitochondria Different-Phenotype (%) [5]: 22%
Population Mitotic Cells (%) [5]: 74%
Population Normal (%) [5]: 97%
Population Pyknosed Nuclei (%) [5]: 11%
Total Cell Count [5]: 568
Population Apoptotic (%) [6]: 43%
Population Healthy Nuclei (%) [6]: 84%
Population Mitochondria Different-Phenotype (%) [6]: 31%
Population Mitotic Cells (%) [6]: 56%
Population Normal (%) [6]: 93%
Population Pyknosed Nuclei (%) [6]: 8%
Total Cell Count [6]: 478
Population Apoptotic (%) [7]: 57%
Population Healthy Nuclei (%) [7]: 76%
Population Membrane Permeable-Phenotype (%) [7]: 0%
Population Mitochondria Different-Phenotype (%) [7]: 71%
Population Mitotic Cells (%) [7]: 42%
Population Normal (%) [7]: 92%
Population Pyknosed Nuclei (%) [7]: 15%
Total Cell Count [7]: 450
Population Apoptotic (%) [8]: 41%
Population Healthy Nuclei (%) [8]: 80%
Population Mitochondria Different-Phenotype (%) [8]: 79%
Population Mitotic Cells (%) [8]: 58%
Population Normal (%) [8]: 94%
Total Cell Count [8]: 477
Population Apoptotic (%) [9]: 22%
Population Healthy Nuclei (%) [9]: 77%
Population Membrane Permeable-Phenotype (%) [9]: 1%
Population Mitochondria Different-Phenotype (%) [9]: 14%
Population Mitotic Cells (%) [9]: 77%
Population Normal (%) [9]: 99%
Population Pyknosed Nuclei (%) [9]: 7%
Total Cell Count [9]: 1015
Population Apoptotic (%) [10]: 25%
Population Healthy Nuclei (%) [10]: 79%
Population Mitochondria Different-Phenotype (%) [10]: 23%
Population Mitotic Cells (%) [10]: 74%
Population Normal (%) [10]: 97%
Total Cell Count [10]: 734
Population Apoptotic (%) [11]: 55%
Population Healthy Nuclei (%) [11]: 74%
Population Membrane Permeable-Phenotype (%) [11]: 0%
Population Mitochondria Different-Phenotype (%) [11]: 62%
Population Mitotic Cells (%) [11]: 44%
Population Normal (%) [11]: 93%
Total Cell Count [11]: 540
Population Apoptotic (%) [12]: 35%
Population Healthy Nuclei (%) [12]: 78%
Population Mitochondria Different-Phenotype (%) [12]: 68%
Population Mitotic Cells (%) [12]: 65%
Population Pyknosed Nuclei (%) [12]: 11%
Total Cell Count [12]: 558
